pKd: −log10 of the molar value. ≈ marks a conversion by molar mass, not a printed value.
How the values were obtained:
[1] = target: BAM complex (BamABCDE), wild type (E. coli) (UniProt P0A940); test: ITC
E. coli = settings: cited from earlier work
K. pneumoniae = settings: cited from earlier work
E. coli MG1655 = test: LPS binding assay; assay type: cell-based; settings: LPS from E. coli O55:B5, 0.5–100 μg ml^−1
Procedure, shortened: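 Microbroth dilution: E. coli MG1655 at OD600 0.001 in cation-adjusted MHIIB was added to wells holding purified E. coli O55:B5 LPS (0.5–100 μg ml−1) plus serially diluted test compound or polymyxin B. Plates were incubated overnight at 37°C. The growth-inhibiting concentration was read by eye, with and without LPS.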

[2] = Cytotoxicity, microplate Alamar Blue assay; assay type: cell-based; settings: human
Procedure, shortened: (§1)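 FaDu, HepG2 and HEK293-RFP cells were grown in Eagle's MEM with 10% FBS at 37°C, 5% CO2. Cells were seeded in exponential growth, and after 24 h the medium was replaced with fresh medium holding 2-fold serial dilutions of test compound made in water. After 72 h, resazurin was added to a final 0.15 mM. […] was read 3 h later. Biological replicates.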

[3] = tested on: Pseudomonas aeruginosa PAO1; test: MIC, microbroth dilution; assay type: cell-based
[4] = tested on: K. pneumoniae clinical isolates; test: microbe, parasite or virus in culture; assay type: cell-based; settings: Klebsiella pneumoniae, K. pneumoniae ESBL JMI 1052654
[5] = tested on: Mycobacterium tuberculosis mc^26020; test: MIC, resazurin; assay type: cell-based
[6] = tested on: Stenotrophomonas maltophilia KLE 11416; test: MIC, microbroth dilution, anaerobic; assay type: cell-based; settings: KLE11416
[7] = tested on: Bacteroides caccae KLE 2423; test: MIC, microbroth dilution, anaerobic; assay type: cell-based; settings: KLE2423
[8] = tested on: Proteus mirabilis KLE 2600; test: MIC, microbroth dilution, anaerobic; assay type: cell-based; settings: KLE2600
[9] = tested on: P. aeruginosa pmrB 523C>T; test: MIC, microbroth dilution; assay type: cell-based; settings: Pseudomonas aeruginosa
[10] = tested on: Bacteroides xylanisolvens KLE 2253; test: MIC, microbroth dilution, anaerobic; assay type: cell-based; settings: KLE2253
[11] = Cytotoxicity, microplate Alamar Blue assay; assay type: cell-based; settings: human, FaDu pharynx squamous cell carcinoma cells (ATCC HTB-43)
Procedure, shortened: as §1

[12] = tested on: Haemophilus parainfluenzae KLE 2367; test: MIC, microbroth dilution, anaerobic; assay type: cell-based; settings: KLE2367
[13] = Cytotoxicity, microplate Alamar Blue assay; assay type: cell-based; settings: human, HepG2 liver hepatocellular carcinoma cells (ATCC HB-8065)
Procedure, shortened: as §1

[14] = tested on: Acinetobacter baumannii ATCC 17978; test: MIC, microbroth dilution; assay type: cell-based; settings: ATCC17978
[15] = tested on: Salmonella Typhimurium LT2 ATCC 19585; test: MIC, microbroth dilution, anaerobic; assay type: cell-based; settings: Salmonella enterica, ATCC19585|TYPHIMURIUM
[16] = tested on: Klebsiella pneumoniae ATCC 700603; test: MIC, microbroth dilution; assay type: cell-based
[17] = tested on: Faecalibacterium prausnitzii KLE 2243; test: MIC, microbroth dilution, anaerobic; assay type: cell-based; settings: KLE2243
[18] = tested on: E. coli clinical isolates; test: microbe, parasite or virus in culture; assay type: cell-based; settings: Escherichia coli, E. coli ESBL JMI 1043856
E. coli AR350 (mcr-1) = test: MIC, microbroth dilution; assay type: cell-based; settings: Escherichia coli
[19] = tested on: Enterobacter cloacae ATCC 13047; test: MIC, microbroth dilution, anaerobic; assay type: cell-based; settings: ATCC13047
[20] = tested on: Bacteroides fragilis ATCC 25285; test: MIC, microbroth dilution, anaerobic; assay type: cell-based; settings: ATCC25285
BAM complex, wild type = BAM complex, wild type (Escherichia coli, UniProt P0A940); test: BAM folding assay; assay type: biochemical, E. coli; settings: WT BAM-nanodiscs, increasing concentrations
WT BAM (BamA of BAM) = WT BAM (BamA of BAM) (Escherichia coli, UniProt P0A940); test: Isothermal Titration Calorimetry; assay type: binding, E. coli; settings: same concentration range as darobactin
Procedure, shortened: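 BAM was expressed with 0.5 mM IPTG for 3 h, extracted from membranes in DDM and Ni-NTA purified. ITC ran at 25°C in duplicate: 20 μM BAM in 1xPBS with 0.05% DDM in the cell, 200 μM ligand in the syringe, 20 injections 300 s apart, stirring at 300 rpm. Ligand-into-buffer heats were measured as a control. Data were fitted to an independent binding model.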

Work on darobactin (peptide) yielded a pKd [1] of 5.92 and a dH [1] of -25 kcal/mol.

In the case of `NC(N)=NC(=O)CC(Nc1nc(N=C(N)N)nc(NC2CCC(NC(=O)Cn3nnc(-c4ccc(F)cc4)n3)CC2)n1)C1CC1` (centres unmarked) [MRL-494], the MIC (E. coli) is given as 15 µg/mL (≈ 24.1 µM) and the MIC (K. pneumoniae) is given as 62 µg/mL (≈ 99.6 µM).

In the case of polymyxin B, the “effect of added purified LPS on antibiotic activity (MIC)” value (E. coli MG1655) was “antagonized polymyxin activity”.

`CC1(C)S[C@@H]2[C@H](NC(=O)[C@H](N)c3ccccc3)C(=O)N2[C@H]1C(=O)O` [ampicillin] showed an IC50 at 72 h [2] of over 128 µg/mL, an MIC [3] of over 128 µg/mL and an MIC [4] of over 128 µg/mL. The MIC [5] was 16 µg/mL (≈ 45.8 µM), the MIC [6] was over 128 µg/mL and the MIC [7] was 2 µg/mL (≈ 5.72 µM). For the same compound, the MIC [8] was over 128 µg/mL, the MIC [9] was over 128 µg/mL and the MIC [10] was 1 µg/mL (≈ 2.86 µM). The IC50 at 72 h [11] was over 128 µg/mL, the MIC [12] was 128 µg/mL (≈ 366 µM) and the IC50 at 72 h [13] was over 128 µg/mL. The MIC [14] was 64 µg/mL (≈ 183 µM), the MIC [15] was 2 µg/mL (≈ 5.72 µM) and the MIC ([16]; ATCC700603) was 128 µg/mL (≈ 366 µM). For the same compound, the MIC ([16]; ATCC700603, K. pneumoniae ATCC700603 (SHV-18)) was over 128 µg/mL, the MIC [17] was 64 µg/mL (≈ 183 µM) and the MIC [18] was over 128 µg/mL. The MIC (E. coli AR350 (mcr-1)) was over 128 µg/mL, the MIC [19] was over 128 µg/mL and the MIC [20] was 128 µg/mL (≈ 366 µM).

With WNWSKSF the “inhibition of BAM-ND activity” value (BAM complex, wild type) was “only minimal effects”, the “inhibition of BAM-ND activity” value (BAM complex, wild type; listed as linear peptide) was “no inhibitory activity” and the “binding to BAM by ITC” value (WT BAM (BamA of BAM)) was “no binding”.

— article PMC7188312 (Nature, 2019)
